Data on 58 molecules can be found in ChEMBL document CHEMBL3045289, “Molecular docking and three-dimensional quantitative structure-activity relationship studies on the binding modes of herbicidal 1-(substituted phenoxyacetoxy)alkylphosphonates to the E1 component of pyruvate dehydrogenase” (J Agric Food Chem, 2007).

In this assay the test system is Cucumis sativus. In words: Herbicidal activity against Cucumis sativus (cucumber) seeds assessed as inhibition of cucumber root at 28 degC for 3 days with 10 hr of lighting and 14 h in the dark. In kind it is functional, organism-based. The procedure, abridged: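 Compound dissolved in acetone with a drop of Tween 80, then diluted with water to the required concentrations. Five mL was applied to filter paper in Petri dishes, with 10 cucumber seeds pre-soaked in water for 6 h. Taproot length was read at 72 h as percent inhibition versus control. Three replicates at each of five or six concentrations; IC50 by log-probit regression.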

What is called IC50 is the midpoint of a concentration-inhibition curve.

With `COP(=O)(O)C(OC(=O)COc1ccc(Cl)cc1Cl)c1ccc(C)cc1` (stereo not drawn), the IC50 is 1.35 µM.
As for `COP(=O)(OC)C(OC(=O)COc1ccc(Cl)cc1C)c1cccs1` (stereo not drawn), the figure is 0.468 µM; as for `COP(=O)(OC)C(OC(=O)COc1ccc(Cl)cc1C)c1ccccc1` (stereo not drawn), 0.355 µM.
As for `COP(=O)(OC)C(OC(=O)COc1cccc(C(F)(F)F)c1)c1cccc(Cl)c1` (stereo not drawn), the figure is 14.5 µM; as for `COP(=O)(OC)C(OC(=O)COc1ccc(Cl)cc1C)C(Cl)(Cl)Cl` (stereo not drawn), 0.398 µM; as for `COP(=O)(OC)C(OC(=O)COc1ccc(Cl)cc1)c1cccs1` (stereo not drawn), 0.575 µM.
To `COP(=O)(OC)C(C)OC(=O)COc1c(Cl)cccc1Cl` (stereo not drawn) belongs 100 µM; to `COP(=O)(O)C(OC(=O)COc1ccc(Cl)cc1Cl)c1cccc([N+](=O)[O-])c1` (stereo not drawn), 1.23 µM.
Regarding `COP(=O)(OC)C(OC(=O)COc1cccc(Cl)c1Cl)c1ccco1` (stereo not drawn), the IC50 was 447 µM.
As for `COP(=O)(OC)C(OC(=O)COc1ccc(Cl)cc1)c1ccco1` (stereo not drawn), the figure is 0.646 µM; as for `COP(=O)(OC)C(C)OC(=O)COc1cccc(Cl)c1Cl` (stereo not drawn), 209 µM; as for `COP(=O)(OC)C(OC(=O)COc1ccc(Cl)cc1C)c1ccco1` (stereo not drawn), 3.8 µM.
Regarding `COP(=O)(OC)C(C)OC(=O)COc1cc(C)ccc1Cl` (stereo not drawn), the IC50 is 49 µM.
For the molecule `COP(=O)(OC)C(OC(=O)COc1ccc(Cl)c(C)c1)c1ccco1` (stereo not drawn), the IC50 is 3.63 µM.
On to `COP(=O)(OC)C(OC(=O)COc1cccc(C(F)(F)F)c1)c1ccc(Cl)cc1` (stereo not drawn), for which the IC50 was 6.92 µM.
As for `COP(=O)(OC)C(C)OC(=O)COc1cccc(F)c1` (stereo not drawn), the IC50 is 112 µM.
To `COP(=O)(OC)C(OC(=O)COc1cccc(C(F)(F)F)c1)c1ccc(Cl)c(Cl)c1` (stereo not drawn) belongs 8.32 µM; to `COP(=O)(OC)C(OC(=O)COc1ccc(Cl)cc1)c1ccccc1` (stereo not drawn), 0.427 µM.
Take `COP(=O)(OC)C(OC(=O)COc1cccc(F)c1)C(Cl)(Cl)Cl` (stereo not drawn): the half-inhibitory concentration (IC50) is 83.2 µM.
As for `COP(=O)(OC)C(OC(=O)COc1c(Cl)cccc1Cl)C(Cl)(Cl)Cl` (stereo not drawn), the figure is 115 µM; as for `COP(=O)(OC)C(OC(=O)COc1cccc(C(F)(F)F)c1)c1ccccc1Cl` (stereo not drawn), 7.94 µM; as for `COP(=O)(O)C(OC(=O)COc1ccc(Cl)cc1Cl)c1ccc(F)cc1` (stereo not drawn), 0.776 µM.
To `COP(=O)(OC)C(OC(=O)COc1ccc(Cl)c(C)c1)c1cccs1` (stereo not drawn) belongs 2.34 µM; to `COP(=O)(OC)C(OC(=O)COc1c(Cl)cccc1Cl)c1ccccc1` (stereo not drawn), 85.1 µM.
As for `COP(=O)(O)C(OC(=O)COc1ccc(Cl)cc1Cl)c1ccccc1` (stereo not drawn), the figure is 0.955 µM.
For `COP(=O)(OC)C(OC(=O)COc1ccc(F)cc1)C(Cl)(Cl)Cl` (stereo not drawn), the IC50 is 1.17 µM.
To `COP(=O)(OC)C(OC(=O)COc1ccc(F)cc1)c1ccccc1` (stereo not drawn) belongs 1.51 µM.
To `COP(=O)(OC)C(OC(=O)COc1cccc(C(F)(F)F)c1)c1ccc(C)cc1` (stereo not drawn) belongs 7.41 µM; to `COP(=O)(OC)C(OC(=O)COc1cccc(Cl)c1Cl)c1cccs1` (stereo not drawn), 589 µM.
As for `COP(=O)(OC)C(OC(=O)COc1cc(C)ccc1Cl)c1ccccc1` (stereo not drawn), the figure is 72.4 µM; as for `COP(=O)(OC)C(OC(=O)COc1ccc(Cl)c(C)c1)c1ccccc1` (stereo not drawn), 2.57 µM.
For `COP(=O)(OC)C(OC(=O)COc1ccc(F)cc1)c1cccs1` (stereo not drawn), the IC50 is 2.63 µM.
Take `COP(=O)(O)C(OC(=O)COc1ccc(Cl)cc1Cl)c1ccccc1Cl` (stereo not drawn): the IC50 was 0.912 µM.
As to `COP(=O)(OC)C(C)OC(=O)COc1ccc(Cl)c(C)c1` (stereo not drawn), the IC50 was 2.95 µM.
As for `COP(=O)(OC)C(OC(=O)COc1cccc(Cl)c1Cl)C(Cl)(Cl)Cl` (stereo not drawn), the figure is 70.8 µM; as for `COP(=O)(OC)C(OC(=O)COc1ccc(F)cc1)c1ccco1` (stereo not drawn), 1.82 µM.
Take `COP(=O)(OC)C(OC(=O)COc1c(Cl)cccc1Cl)c1cccs1` (stereo not drawn): the IC50 is 178 µM.
As for `COP(=O)(O)C(OC(=O)COc1ccc(Cl)cc1Cl)c1ccco1` (stereo not drawn), the figure is 0.447 µM; as for `COP(=O)(OC)C(C)OC(=O)COc1ccc(F)cc1` (stereo not drawn), 1.51 µM; as for `COP(=O)(OC)C(OC(=O)COc1cccc(Cl)c1Cl)c1ccccc1` (stereo not drawn), 229 µM.
To `COP(=O)(OC)C(OC(=O)COc1ccc(Cl)cc1Cl)c1ccco1` (stereo not drawn) belongs 0.339 µM; to `COP(=O)(OC)C(OC(=O)COc1c(Cl)cccc1Cl)c1ccco1` (stereo not drawn), 324 µM.
As for `COP(=O)(OC)C(OC(=O)COc1ccc(Cl)c(C)c1)C(Cl)(Cl)Cl` (stereo not drawn), the figure is 3.47 µM; as for `COP(=O)(OC)C(OC(=O)COc1cc(C)ccc1Cl)c1ccco1` (stereo not drawn), 87.1 µM; as for `COP(=O)(O)C(OC(=O)COc1ccc(Cl)cc1Cl)c1ccc(Cl)cc1` (stereo not drawn), 1.32 µM.
As to `COP(=O)(OC)C(OC(=O)COc1cc(C)ccc1Cl)C(Cl)(Cl)Cl` (stereo not drawn), the IC50 is 75.9 µM.
As for `COP(=O)(OC)C(OC(=O)COc1cc(C)ccc1Cl)c1cccs1` (stereo not drawn), the figure is 51.3 µM; as for `COc1ccc(C(OC(=O)COc2ccc(Cl)cc2Cl)P(=O)(O)OC)cc1` (stereo not drawn), 0.955 µM.
For `COP(=O)(OC)C(OC(=O)COc1cccc(F)c1)c1ccccc1` (stereo not drawn), the IC50 was 112 µM.
As for `COP(=O)(OC)C(C)OC(=O)COc1ccc(Cl)cc1C` (stereo not drawn), the figure is 0.437 µM.
Turning to `COP(=O)(O)C(OC(=O)COc1ccc(Cl)cc1Cl)c1ccccn1` (stereo not drawn), the IC50 is 0.575 µM.
As to `COP(=O)(O)C(OC(=O)COc1ccc(Cl)cc1Cl)c1ccc(Cl)cc1Cl` (stereo not drawn), the IC50 is 1.02 µM.
As for `COP(=O)(OC)C(OC(=O)COc1ccc(Cl)cc1Cl)c1cccs1` (stereo not drawn), the figure is 0.282 µM; as for `COP(=O)(OC)C(OC(=O)COc1cccc(F)c1)c1cccs1` (stereo not drawn), 126 µM.
As for `COP(=O)(OC)C(OC(=O)COc1ccc(Cl)cc1)C(Cl)(Cl)Cl` (stereo not drawn), the figure is 0.724 µM; as for `COP(=O)(OC)C(OC(=O)COc1cccc(F)c1)c1ccco1` (stereo not drawn), 67.6 µM.
To `COP(=O)(O)C(OC(=O)COc1ccc(Cl)cc1Cl)c1ccc(Cl)c(Cl)c1` (stereo not drawn) belongs 0.891 µM; to `COP(=O)(OC)C(C)OC(=O)COc1ccc(Cl)cc1` (stereo not drawn), 0.427 µM.
